As a reminder, the IC50 is the point on the concentration scale where inhibition reaches its midpoint. Low readings indicate inhibition by little substance, high ones a need for much substance.

Holding throughout (type): functional, cell-based
Experiment [1] is described as follows: Anticancer activity against human HL60 cells after 48 hrs by MTT assay. The note with it: HL-60, 48 h. In outline: (§1)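 Cells grown in RPMI-1640 or DMEM with 10% FBS at 37 °C, 5% CO2. Seeded at 1 × 10^5 cells/mL in 100 µL per well. Adherent lines were allowed to attach for 12 h before drug; suspension cells were seeded just before drug. Triplicate exposure to a range of compound concentrations for 48 h. MTT (100 µg/well) was added for 4 h at 37 °C, cells lysed with SDS, and OD read at 595 nm.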

A short description of experiment [2]: Anticancer activity against human SMMC7721 cells after 48 hrs by MTT assay. The settings on record: SMMC-7721, 48 h. In outline:
as §1
(Formazan colour is commonly taken as a measure of viable cells.)

Experiment [3] concerns A549. Nature of the experiment: Anticancer activity against human A549 cells after 48 hrs by MTT assay. The note with it: A549, 48 h. An outline of the steps:
as §1

For experiment [4], the system named is MCF7. Nature of the experiment: Anticancer activity against human MCF7 cells after 48 hrs by MTT assay. The note with it: MCF7, 48 h. An outline of the steps: as §1
Experiment [5] concerns SW480. Nature of the experiment: Anticancer activity against human SW480 cells after 48 hrs by MTT assay. The settings on record: SW480, 48 h. In outline: as §1

As for `CCCC(=O)OC[C@H]1O[C@H](O[C@@H]2c3cc4c(cc3[C@@H](c3cc(OC)c(OC)c(OC)c3)[C@H]3C(=O)OC[C@@H]32)OCO4)[C@H](OC(=O)CCC)[C@@H](OC(=O)CCC)[C@@H]1OC(=O)CCC`, the IC50 in experiment [1], in experiment [2], in experiment [3], in experiment [4] and in experiment [5] was more than 40 µM throughout.
For `CCCC(=O)OC[C@H]1O[C@H](O[C@@H]2c3cc4c(cc3[C@@H](c3cc(OC)c(OC)c(OC)c3)[C@H]3C(=O)OC[C@@H]32)OCO4)[C@H](OC(=O)CCC)[C@@H](OC(=O)CCC)[C@H]1OC(=O)CCC`, the IC50 in experiment [1] was 0.14 µM; in experiment [2], 0.62 µM; in experiment [3], 0.61 µM; in experiment [4] it was 1.27 µM; in experiment [5] it was 1.65 µM.
With `CCCC(=O)OC[C@H]1O[C@H](O[C@@H]2c3cc4c(cc3[C@@H](c3cc(OC)c(OC)c(OC)c3)[C@H]3C(=O)OC[C@@H]32)OCO4)[C@@H](OC(=O)CCC)[C@@H](OC(=O)CCC)[C@@H]1OC(=O)CCC`, the IC50 in experiment [1], in experiment [2], in experiment [3], in experiment [4] and in experiment [5] was more than 40 µM in each case.
As to `CCCC(=O)O[C@@H]1[C@@H](OC(=O)CCC)[C@H](C)O[C@@H](O[C@@H]2c3cc4c(cc3[C@@H](c3cc(OC)c(OC)c(OC)c3)[C@H]3C(=O)OC[C@@H]32)OCO4)[C@@H]1OC(=O)CCC`, the IC50 in experiment [1] was 5.32 µM; in experiment [2] it was 15.2 µM; in experiment [3], 7.62 µM; in experiment [4], 13.5 µM; in experiment [5], 16.8 µM.
The matching figures for `CCCC(=O)O[C@@H]1[C@@H](O[C@@H]2c3cc4c(cc3[C@@H](c3cc(OC)c(OC)c(OC)c3)[C@H]3C(=O)OC[C@@H]32)OCO4)OC[C@@H](OC(=O)CCC)[C@@H]1OC(=O)CCC`: 0.6 µM, 0.78 µM, 0.61 µM, 1.42 µM and 1.11 µM.
Turning to `CCCC(=O)OC[C@H]1O[C@H](O[C@H]2[C@H](OC(=O)CCC)[C@@H](OC(=O)CCC)[C@@H](O[C@@H]3c4cc5c(cc4[C@@H](c4cc(OC)c(OC)c(OC)c4)[C@H]4C(=O)OC[C@@H]43)OCO5)O[C@@H]2COC(=O)CCC)[C@H](OC(=O)CCC)[C@@H](OC(=O)CCC)[C@@H]1OC(=O)CCC`, the IC50 in experiment [1], in experiment [2], in experiment [3], in experiment [4] and in experiment [5] was more than 40 µM in each case.
Consider `CCCC(=O)OC[C@H]1O[C@@H](O[C@H]2[C@H](OC(=O)CCC)[C@@H](OC(=O)CCC)[C@@H](O[C@@H]3c4cc5c(cc4[C@@H](c4cc(OC)c(OC)c(OC)c4)[C@H]4C(=O)OC[C@@H]43)OCO5)O[C@@H]2COC(=O)CCC)[C@H](OC(=O)CCC)[C@@H](OC(=O)CCC)[C@H]1OC(=O)CCC`, for which the IC50 in experiment [1], in experiment [2], in experiment [3], in experiment [4] and in experiment [5] was more than 40 µM in each case.
Take `CCCC(=O)OC[C@H]1O[C@H](O[C@@H]2c3cc4c(cc3[C@@H](c3cc(OC)c(O)c(OC)c3)[C@H]3C(=O)OC[C@@H]32)OCO4)[C@H](OC(=O)CCC)[C@@H](OC(=O)CCC)[C@@H]1OC(=O)CCC`: the IC50 in experiment [1] amounted to 16.9 µM; in experiment [2] it was 16.8 µM; in experiment [3], 16 µM; in experiment [4] it was 39.1 µM; in experiment [5], 38.7 µM.
Take `CCCC(=O)OC[C@H]1O[C@H](O[C@@H]2c3cc4c(cc3[C@@H](c3cc(OC)c(O)c(OC)c3)[C@H]3C(=O)OC[C@@H]32)OCO4)[C@H](OC(=O)CCC)[C@@H](OC(=O)CCC)[C@H]1OC(=O)CCC`: the IC50 in experiment [1] is 4.89 µM; in experiment [2], 3.78 µM; in experiment [3], 5.7 µM; in experiment [4], 5.67 µM; in experiment [5], 10.7 µM.
For `CCCC(=O)OC[C@H]1O[C@H](O[C@@H]2c3cc4c(cc3[C@@H](c3cc(OC)c(O)c(OC)c3)[C@H]3C(=O)OC[C@@H]32)OCO4)[C@@H](OC(=O)CCC)[C@@H](OC(=O)CCC)[C@@H]1OC(=O)CCC` the same measures were 2.71 µM, 3.84 µM, 3.1 µM, 7.5 µM and 4.85 µM.
Regarding `CCCC(=O)O[C@@H]1[C@@H](OC(=O)CCC)[C@H](C)O[C@@H](O[C@@H]2c3cc4c(cc3[C@@H](c3cc(OC)c(O)c(OC)c3)[C@H]3C(=O)OC[C@@H]32)OCO4)[C@@H]1OC(=O)CCC`, the IC50 in experiment [1] is 2.54 µM; in experiment [2], 2.68 µM; in experiment [3] it was 3.52 µM; in experiment [4] it was 4.71 µM; in experiment [5], 5.05 µM.
Consider `CCCC(=O)O[C@@H]1[C@@H](O[C@@H]2c3cc4c(cc3[C@@H](c3cc(OC)c(O)c(OC)c3)[C@H]3C(=O)OC[C@@H]32)OCO4)OC[C@@H](OC(=O)CCC)[C@@H]1OC(=O)CCC`, for which the IC50 was 26.5 µM in experiment [1]; 17.1 µM in experiment [2]; 23.2 µM in experiment [3]; 29.3 µM in experiment [4]; more than 40 µM in experiment [5].
For the compound `CCCC(=O)OC[C@H]1O[C@H](O[C@H]2[C@H](OC(=O)CCC)[C@@H](OC(=O)CCC)[C@@H](O[C@@H]3c4cc5c(cc4[C@@H](c4cc(OC)c(O)c(OC)c4)[C@H]4C(=O)OC[C@@H]43)OCO5)O[C@@H]2COC(=O)CCC)[C@H](OC(=O)CCC)[C@@H](OC(=O)CCC)[C@@H]1OC(=O)CCC`, the IC50 in experiment [1], in experiment [2], in experiment [3], in experiment [4] and in experiment [5] was more than 40 µM throughout.
As to `CCCC(=O)OC[C@H]1O[C@@H](O[C@H]2[C@H](OC(=O)CCC)[C@@H](OC(=O)CCC)[C@@H](O[C@@H]3c4cc5c(cc4[C@@H](c4cc(OC)c(O)c(OC)c4)[C@H]4C(=O)OC[C@@H]43)OCO5)O[C@@H]2COC(=O)CCC)[C@H](OC(=O)CCC)[C@@H](OC(=O)CCC)[C@H]1OC(=O)CCC`, the IC50 is 9.59 µM in experiment [1]; 20.2 µM in experiment [2]; 18.6 µM in experiment [3]; more than 40 µM in experiment [4]; more than 40 µM in experiment [5].
Take `CCCC(=O)OC[C@H]1O[C@@H](O[C@@H]2c3cc4c(cc3[C@@H](c3cc(OC)c(OC)c(OC)c3)[C@H]3C(=O)OC[C@@H]32)OCO4)[C@H](OC(=O)CCC)[C@@H](OC(=O)CCC)[C@@H]1OC(=O)CCC`: the IC50 is 0.61 µM in experiment [1]; 0.83 µM in experiment [2]; 1.12 µM in experiment [3]; 1.69 µM in experiment [4]; 1.26 µM in experiment [5].
On to `CCCC(=O)OC[C@H]1O[C@@H](O[C@@H]2c3cc4c(cc3[C@@H](c3cc(OC)c(OC)c(OC)c3)[C@H]3C(=O)OC[C@@H]32)OCO4)[C@H](OC(=O)CCC)[C@@H](OC(=O)CCC)[C@H]1OC(=O)CCC`, for which the IC50 worked out at 3.15 µM in experiment [1]; 18.1 µM in experiment [2]; 17.8 µM in experiment [3]; 22.1 µM in experiment [4]; 26.5 µM in experiment [5].
The matching figures for `COc1cc([C@@H]2c3cc4c(cc3[C@@H](O[C@@H]3O[C@@H]5CO[C@@H](C)O[C@H]5[C@H](O)[C@H]3O)[C@H]3COC(=O)[C@H]23)OCO4)cc(OC)c1O` [ETOPOSIDE]: 0.31 µM, 8.12 µM, 11.9 µM, 32.8 µM and 17.1 µM.
